Columns and labels:
[1] = Maximal plasma concentration in rat; format: ADME, organism-based
Method in brief: (§1)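 Male Sprague-Dawley rats (300–350 g) had jugular cannulae placed under pentobarbital the day before dosing. Groups of n = 4 got 5 mg/kg iv bolus (DMSO/emulphor/saline 5:5:90) or 10 mg/kg po (DMSO/emulphor/water 5:5:90). Serial plasma was taken to 24 h (iv) or 8 h (po) and assayed by HPLC-UV at 300 nm. AUC was by linear trapezoid, CL = dose/AUC, Vdss = CL×MRT, and F from dose-normalised po/iv AUC.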

Rattus norvegicus [2] = species: Rattus norvegicus; assay: Half life in rat; format: ADME, organism-based; conditions: in vivo; method in brief: as §1
[3] = Plasma clearance in rat; format: ADME, organism-based; method in brief: as §1
[4] = target: T1, Corticotropin-releasing factor receptor 1 (Rattus norvegicus, UniProt P35353); assay: Inhibition of binding of 70 pM [125I]-Try0-o-Corticotropin-releasing Factor (CFR) to Corticotropin releasing hormone receptor 1 in Rat brain membrane; format: cell membranes
T1 sequence (P35353 whole entry): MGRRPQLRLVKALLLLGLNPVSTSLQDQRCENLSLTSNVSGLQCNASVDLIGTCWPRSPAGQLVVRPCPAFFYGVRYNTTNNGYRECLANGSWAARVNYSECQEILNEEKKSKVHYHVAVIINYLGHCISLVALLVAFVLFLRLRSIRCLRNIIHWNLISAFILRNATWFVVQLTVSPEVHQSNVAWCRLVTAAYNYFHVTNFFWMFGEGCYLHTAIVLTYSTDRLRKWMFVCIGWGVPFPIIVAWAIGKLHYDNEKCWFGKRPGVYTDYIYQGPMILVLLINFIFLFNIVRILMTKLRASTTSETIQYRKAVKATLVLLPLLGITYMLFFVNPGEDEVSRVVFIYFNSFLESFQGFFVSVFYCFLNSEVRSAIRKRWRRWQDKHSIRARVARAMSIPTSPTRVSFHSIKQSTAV

[5] = Oral bioavailability in rat; format: ADME, organism-based; conditions: in vivo, read-out: Bioavailabiility; method in brief: as §1
[6] = target: Corticotropin-releasing factor receptor 2 (Rattus norvegicus, UniProt P47866); assay: Inhibition of binding of [125I]-Tyr0-sauvagine to Corticotropin releasing hormone receptor 2 (CRF2)
Rattus norvegicus [7] = species: Rattus norvegicus; assay: Volume of distribution in steady state in rat; format: ADME, organism-based; conditions: in vivo; method in brief: as §1

Chain of Corticotropin-releasing factor receptor 2 (P47866 whole entry): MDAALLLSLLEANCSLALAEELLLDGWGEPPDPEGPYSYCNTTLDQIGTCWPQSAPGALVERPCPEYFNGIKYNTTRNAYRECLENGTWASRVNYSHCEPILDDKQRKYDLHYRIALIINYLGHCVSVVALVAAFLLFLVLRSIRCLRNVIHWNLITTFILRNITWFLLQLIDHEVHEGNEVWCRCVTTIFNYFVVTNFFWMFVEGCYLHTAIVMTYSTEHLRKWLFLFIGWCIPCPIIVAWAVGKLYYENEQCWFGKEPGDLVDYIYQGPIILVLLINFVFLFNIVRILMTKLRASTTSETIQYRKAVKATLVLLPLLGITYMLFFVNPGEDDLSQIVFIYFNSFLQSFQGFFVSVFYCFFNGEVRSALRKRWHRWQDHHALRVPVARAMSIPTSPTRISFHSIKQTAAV

CCCCN(CC)c1nc(C)nc2c1c(C)cn2-c1c(C)cc(C)cc1C [CP-154526]
Cmax [1]: 367 ng/mL | T1/2 (Rattus norvegicus [2]): 1.5 h | clearance [3]: 82 mL/min/kg | IC50 [4]: 5.5 nM | bioavailability [5]: 37% | Ki [6]: > 10000 nM | Vdss (Rattus norvegicus [7]): 6.7 L/kg
